High-throughput results from PubChem BioAssay.
bCat nuc transl: modulators of beta-catenin nuclear translocation | HeLa beta-catenin nuclear translocation, immunofluorescence imaging | AID 1665 | nuclear translocation activity, % at 5 µM | 0.3% of 190,000 active;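 active = nuclear translocation activity above 50% at 5 µM, with a well cell count of 50 or more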;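 also: per-cell ratio of nuclear to cytoplasmic median beta-catenin stain intensity; plate controls were DMSO negative control for no effect and GSK-3 inhibitor IX positive control for full effect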
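Technique: fluorescence imaging of beta-catenin antibody stain plus DAPI / Material: human HeLa cell line / Incubation: compound treatment 24 h, 37°C, 5% CO2 / Read-out basis: % activation of per-cell nuclear versus cytoplasmic median beta-catenin signal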
ROMK primary: modulates human ROMK potassium channel activity; B-score at 10 µM; 2% of 130,000 active; P48048; Tet-inducible ROMK, thallium flux fluorescence; actives lie on both sides;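 active = signal ratio slope over the read window, or its plate-corrected B-score, at least 3 SD from the plate mean, either direction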;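 also: B-score of the F/F0 ratio slope over 7 to 12 s after thallium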
MT stabilizer: microtubule stabilization, imaging screen. HeLa tubulin immunostaining HCS, 24 h; share of cells brighter than vehicle mean+2SD. % tubulin-high responders, % at 10 µM. 0.83% of 200,000 active. AID 2205;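 active = plate Z-score above 3 for both tubulin-high and condensed-nucleus cell shares, with cell loss under 80%, at 10 µM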;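 also: anti alpha tubulin signal scored within the nucleus-defined area of each cell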
Redox H2O2 prof: compounds producing H2O2 with reducing agent – biochemical, NIH compound library profiling, artefact control for MLSCN library redox annotation, primary screen; 0.03% of 200,000 active; DTT-dependent redox cycling H2O2, phenol red/HRP absorbance; 100% = 100 µM peroxide control, 0% = buffer; activation, % at 10 µM; AID 878;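 active = activation of at least 50% relative to the plate's high and low controls in the primary single-dose screen; inactive = activation below 50%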;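 also: compound incubated with DTT at 0.8 mM final as the reducing agent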
KCC2 mod: modulators of human KCC2 chloride dependent transport; Q9H2X9; KCC2 cells, thallium flux FluoZin-2 fluorescence; B-score of Tl+ flux slope (higher = more flux/activation; lower = inhibition) at 10 µM; 2.2% of 190,000 active; AID 1456;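 active = thallium flux slope and its plate-corrected score both differing from the plate sample mean at a set confidence after two filtering rounds, in either direction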;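 also: slope of fluorescence scaled to starting intensity during 10 to 20 s after thallium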
Starred values were filed as active, the others as inactive. In the library only some 3.7% were active in any assay of this set; here they are far more common.

How did O=C1C=CC(=O)N1c1cccc(-c2ccccc2)c1 do in these assays?
bCat nuc transl: 1; KCC2 mod: -0.43

What do the screens show for `COc1nc(OCC#N)nc(N(C)C)n1`?
bCat nuc transl: 2; MT stabilizer: 4; Redox H2O2 prof: 3; KCC2 mod: 1.2

What do the screens show for `Cc1nn2c(=O)cc(COC(=O)c3ccc(S(=O)(=O)N4CCCCC4)cc3)nc2s1`?
MT stabilizer: 15*; Redox H2O2 prof: 0; KCC2 mod: 0.46

Results for O=C(COc1ccccc1C(=O)NCC1CCCO1)Nc1ccc(Br)cc1 (configuration not stated) ?
bCat nuc transl: -2; ROMK primary: -0.33; MT stabilizer: 5; Redox H2O2 prof: -1; KCC2 mod: -1.5

Results for CC(C(=O)NC1CCCC1)N1CCN(Cc2ccccc2)CC1 (configuration not stated) ?
bCat nuc transl: 0; ROMK primary: -0.45; MT stabilizer: 3; Redox H2O2 prof: 1; KCC2 mod: 1.1

What do the screens show for `COc1ccc(Cl)cc1NC(=O)c1cc(-c2ccccc2O)n[nH]1`?
bCat nuc transl: 0; ROMK primary: 0.044; MT stabilizer: 3; Redox H2O2 prof: 1; KCC2 mod: 0.8

How did COc1ccc(NC(=O)c2cc([N+](=O)[O-])ccc2O)cc1 do in these assays?
bCat nuc transl: -1; ROMK primary: 4.5*; MT stabilizer: 3; Redox H2O2 prof: -1; KCC2 mod: -3.3*

Results for CC1(C)CC(=S)Nc2ccccc2S1 ?
bCat nuc transl: 0; ROMK primary: -0.054; MT stabilizer: 5; Redox H2O2 prof: 0; KCC2 mod: 4.7*

Results for CCCOc1ccccc1C1CC(=O)NC(C)=C1C(=O)OCC(C)C (configuration not stated) ?
bCat nuc transl: 1; ROMK primary: 0.65; MT stabilizer: 2; Redox H2O2 prof: 1; KCC2 mod: -0.44

How did Cc1ccc(C)c(NC(=S)NNC(=O)c2ccc(Br)o2)c1 do in these assays?
MT stabilizer: 3; Redox H2O2 prof: 2

What do the screens show for `CCN1C(=O)/C(=C\C(=O)c2cccs2)c2cc(Br)ccc21`?
bCat nuc transl: -2; ROMK primary: -2.2; MT stabilizer: 2; Redox H2O2 prof: -1; KCC2 mod: 0.23

How did CCOC(=O)c1c2ccc(OCC(=O)N/N=C/c3ccccc3C(F)(F)F)cc2n2ccccc12 do in these assays?
bCat nuc transl: -7; ROMK primary: -1.6; MT stabilizer: 33*; Redox H2O2 prof: 0

How did Cc1ccc(S(=O)(=O)Cc2ccc(C(=O)N3CCN(c4ccc(F)cc4)CC3)o2)cc1 do in these assays?
MT stabilizer: 24*; Redox H2O2 prof: 0; KCC2 mod: -0.81

What do the screens show for `COc1ccc(CN(C(=O)c2ccco2)c2ccc(C)c(C)c2)cc1`?
bCat nuc transl: 19; ROMK primary: 1.4; MT stabilizer: 16*; Redox H2O2 prof: -1; KCC2 mod: -1.9

Results for COc1ccccc1NC(=O)c1ccc(NC(=O)CSc2n[nH]c(N)n2)cc1 ?
ROMK primary: 0.92; MT stabilizer: 4; Redox H2O2 prof: 0; KCC2 mod: 0.32

How did COc1cc(C(=O)N2CCCc3ccccc32)cc(OC)c1OC do in these assays?
bCat nuc transl: 53*; MT stabilizer: 39*; Redox H2O2 prof: -1; KCC2 mod: -1.1

What do the screens show for `COc1ccc2nc(/C=N/NC(=O)[C@H](C)NC(=O)OC(C)(C)C)ccc2c1`?
bCat nuc transl: 1; ROMK primary: 0.93; MT stabilizer: 2; Redox H2O2 prof: 0; KCC2 mod: 0.4

How did CCN(CC)S(=O)(=O)c1ccc(/C=C/C(=O)OCC(=O)N(C)C)cc1 do in these assays?
bCat nuc transl: -4; ROMK primary: 0.036; MT stabilizer: 4; Redox H2O2 prof: -1; KCC2 mod: -0.057

What do the screens show for `CC(=O)C(C(C)=O)c1c(Cl)c(O)c(O)c2c(C(=O)c3ccccc3)coc12`?
bCat nuc transl: -1; ROMK primary: -3.4*; MT stabilizer: 3; Redox H2O2 prof: 0; KCC2 mod: -5.3*

How did CC(C)CCNC(=O)CCc1nnc(Cc2c[nH]c3ccccc23)o1 do in these assays?
bCat nuc transl: 0; ROMK primary: -0.25; MT stabilizer: 2; Redox H2O2 prof: -1; KCC2 mod: -1.3
